Measurements published in ChEMBL document CHEMBL4321879, “Novel Class of Colony-Stimulating Factor 1 Receptor Kinase Inhibitors Based on an o-Aminopyridyl Alkynyl Scaffold as Potential Treatment for Inflammatory Disorders” (J Med Chem, 2020).

Key:
[1] = biological target: Ephrin type-A receptor 2 (Homo sapiens) (UniProt P29317); test: Inhibition of recombinant human N-terminal His6-tagged EphA2 (596 to 900 residues) expressed in baculovirus infected Sf21 insect cells at 100 nM using poly (Glu, Tyr)4:1 as substrate measured after 1 hr by ELISA relative to control
Sequence of Ephrin type-A receptor 2 (Homo sapiens) (P29317 whole entry, the tested form may be a part): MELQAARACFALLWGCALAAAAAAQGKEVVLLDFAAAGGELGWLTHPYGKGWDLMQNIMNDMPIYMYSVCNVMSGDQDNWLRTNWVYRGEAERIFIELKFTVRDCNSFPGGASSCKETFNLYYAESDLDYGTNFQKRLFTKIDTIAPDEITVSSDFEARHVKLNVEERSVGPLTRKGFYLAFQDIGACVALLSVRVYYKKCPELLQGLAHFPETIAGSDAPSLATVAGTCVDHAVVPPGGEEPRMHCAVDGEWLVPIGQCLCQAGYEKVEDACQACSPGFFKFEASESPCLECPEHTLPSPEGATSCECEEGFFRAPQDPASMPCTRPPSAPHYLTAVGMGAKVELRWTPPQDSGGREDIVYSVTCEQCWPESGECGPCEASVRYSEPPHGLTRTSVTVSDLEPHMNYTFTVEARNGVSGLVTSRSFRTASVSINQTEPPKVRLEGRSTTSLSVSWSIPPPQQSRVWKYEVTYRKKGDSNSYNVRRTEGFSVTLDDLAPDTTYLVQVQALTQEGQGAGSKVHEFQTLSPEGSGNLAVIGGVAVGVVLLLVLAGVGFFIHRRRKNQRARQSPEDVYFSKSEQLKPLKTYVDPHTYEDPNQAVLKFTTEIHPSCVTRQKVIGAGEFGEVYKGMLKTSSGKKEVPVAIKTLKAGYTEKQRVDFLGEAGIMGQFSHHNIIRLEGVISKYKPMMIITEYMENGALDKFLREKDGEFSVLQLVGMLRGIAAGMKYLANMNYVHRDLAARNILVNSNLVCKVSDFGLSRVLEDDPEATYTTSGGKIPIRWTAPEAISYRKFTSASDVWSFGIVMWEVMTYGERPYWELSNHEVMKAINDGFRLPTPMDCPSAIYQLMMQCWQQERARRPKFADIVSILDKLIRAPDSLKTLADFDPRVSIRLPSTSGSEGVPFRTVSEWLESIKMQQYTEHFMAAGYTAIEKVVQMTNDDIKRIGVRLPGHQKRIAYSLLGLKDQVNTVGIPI
How it was run: (§1)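 Recombinant kinase was incubated with compound in reaction buffer containing 5 μM ATP, in wells precoated with poly(Glu,Tyr) 4:1, for 1 h at 37 °C. Phosphorylation was detected by ELISA.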

[2] = biological target: Vascular endothelial growth factor receptor 3 (Homo sapiens) (UniProt P35916); test: Inhibition of recombinant VEGFR3 (unknown origin) at 10 nM using poly (Glu, Tyr)4:1 as substrate measured after 1 hr by ELISA relative to control; how it was run: as §1
[3] = biological target: Tyrosine-protein kinase ITK/TSK (Homo sapiens) (UniProt Q08881); test: Inhibition of recombinant human N-terminal His6-tagged ITK (352 to 617 residues) expressed in baculovirus infected Sf21 insect cells at 1000 nM using poly (Glu, Tyr)4:1 as substrate measured after 1 hr by ELISA relative to control
Sequence of Tyrosine-protein kinase ITK/TSK (Homo sapiens) (Q08881 whole entry, the tested form may be a part): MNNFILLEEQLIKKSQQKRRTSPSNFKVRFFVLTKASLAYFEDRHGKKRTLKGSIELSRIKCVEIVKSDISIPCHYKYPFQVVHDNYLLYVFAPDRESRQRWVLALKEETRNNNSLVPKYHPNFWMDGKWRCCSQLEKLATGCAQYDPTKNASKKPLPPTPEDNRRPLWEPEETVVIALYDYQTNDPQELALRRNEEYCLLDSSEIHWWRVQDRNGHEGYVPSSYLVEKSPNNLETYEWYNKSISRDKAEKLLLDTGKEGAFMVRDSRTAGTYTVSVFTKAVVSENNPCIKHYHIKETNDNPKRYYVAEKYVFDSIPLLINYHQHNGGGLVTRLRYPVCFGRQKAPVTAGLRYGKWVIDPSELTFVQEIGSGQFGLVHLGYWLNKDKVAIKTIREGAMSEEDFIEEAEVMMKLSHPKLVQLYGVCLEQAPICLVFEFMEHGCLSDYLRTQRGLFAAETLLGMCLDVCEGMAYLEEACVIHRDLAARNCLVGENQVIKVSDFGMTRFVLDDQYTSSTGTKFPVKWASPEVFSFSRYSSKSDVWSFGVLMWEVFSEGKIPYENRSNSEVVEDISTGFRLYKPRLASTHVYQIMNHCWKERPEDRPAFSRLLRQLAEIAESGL
How it was run: (§2)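 ELISA kinase assay: recombinant kinase added to wells precoated with poly(Glu,Tyr)4:1 and incubated with compound in reaction buffer containing 5 μM ATP, 37 °C for 1 h; wells then washed before antibody detection.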

[4] = biological target: Tyrosine-protein kinase ITK/TSK (Homo sapiens) (UniProt Q08881); test: Inhibition of recombinant human N-terminal His6-tagged ITK (352 to 617 residues) expressed in baculovirus infected Sf21 insect cells at 100 nM using poly (Glu, Tyr)4:1 as substrate measured after 1 hr by ELISA relative to control; how it was run: as §2
[5] = biological target: Macrophage colony-stimulating factor 1 receptor (Mus musculus) (UniProt P09581); test: Inhibition of CSF1R in CSF1-stimulated mouse RAW264.7 cells assessed as reduction in AKT phosphorylation preincubated for 6 hrs followed by CSF1 stimulation and measured after 20 mins by Western blot analysis; assay type: cell-based
How it was run: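 RAW264.7 cells were plated in six-well plates overnight, treated with compound for 6 h, then stimulated with CSF-1 100 ng/mL for 20 min. Lysates were normalized by BCA, run on 10% SDS-PAGE, and blotted with antibodies to phospho-CSF1R (Tyr723), CSF1R, phospho-Akt (Ser473), Akt and actin.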

[6] = biological target: Activated CDC42 kinase 1 (Homo sapiens) (UniProt Q07912); test: Inhibition of recombinant human N-terminal GST-tagged ACK1 (1 to 389 residues) expressed in baculovirus infected Sf21 insect cells at 100 nM using poly (Glu, Tyr)4:1 as substrate measured after 1 hr by ELISA relative to control; how it was run: as §1
[7] = biological target: Fibroblast growth factor receptor 2 (Homo sapiens, UniProt P21802); test: Inhibition of recombinant human N-terminal His6-tagged FGFR2 (456 to 770 residues) expressed in baculovirus infected Sf21 insect cells at 1000 nM using poly (Glu, Tyr)4:1 as substrate measured after 1 hr by ELISA relative to control; how it was run: as §1
Sequence of Fibroblast growth factor receptor 2 (P21802 22-821 limits assumed): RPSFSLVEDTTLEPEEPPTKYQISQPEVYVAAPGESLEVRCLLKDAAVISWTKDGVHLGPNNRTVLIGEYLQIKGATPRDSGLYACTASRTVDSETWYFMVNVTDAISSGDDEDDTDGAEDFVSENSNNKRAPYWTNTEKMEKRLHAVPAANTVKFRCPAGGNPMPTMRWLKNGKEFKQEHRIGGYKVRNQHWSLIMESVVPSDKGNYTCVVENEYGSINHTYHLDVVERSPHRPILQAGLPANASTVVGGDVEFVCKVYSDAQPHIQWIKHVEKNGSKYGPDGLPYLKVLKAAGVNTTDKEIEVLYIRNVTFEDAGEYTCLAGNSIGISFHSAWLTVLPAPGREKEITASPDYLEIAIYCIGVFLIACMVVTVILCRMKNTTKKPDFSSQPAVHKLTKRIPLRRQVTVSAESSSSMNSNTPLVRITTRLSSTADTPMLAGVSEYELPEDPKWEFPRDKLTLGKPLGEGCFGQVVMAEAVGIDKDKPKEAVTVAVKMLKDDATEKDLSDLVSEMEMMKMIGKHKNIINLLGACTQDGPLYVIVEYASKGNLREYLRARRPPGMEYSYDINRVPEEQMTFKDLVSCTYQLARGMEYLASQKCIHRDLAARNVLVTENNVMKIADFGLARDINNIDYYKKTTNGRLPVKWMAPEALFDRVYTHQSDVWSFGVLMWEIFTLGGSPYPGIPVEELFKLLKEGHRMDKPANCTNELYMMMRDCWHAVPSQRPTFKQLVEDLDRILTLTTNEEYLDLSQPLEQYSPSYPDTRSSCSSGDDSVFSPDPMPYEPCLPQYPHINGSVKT

[8] = biological target: Insulin-like growth factor 1 receptor (Homo sapiens) (UniProt P08069); test: Inhibition of recombinant human N-terminal His6-tagged IGF1R (959 to end residues) expressed in baculovirus infected Sf21 insect cells at 1000 nM using poly (Glu, Tyr)4:1 as substrate measured after 1 hr by ELISA relative to control; how it was run: as §2
[9] = system: RAW264.7; test: Antiinflammatory activity in mouse RAW264.7 cells assessed as reduction in LPS-induced TNFalpha release measured after 24 hrs by ELISA; assay type: functional, cell-based; conditions: RAW264.7, 24 h
How it was run: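 RAW264.7 cells in DMEM with 10% FBS and 0.125% DMSO were incubated with compound, then primed with LPS 1 μg/mL for 24 h. Supernatant TNF-α and IL-6 measured by mouse ELISA. IC50 from log(inhibitor) versus normalized response nonlinear fit.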

[10] = Volume of distribution at steady state in Sprague-Dawley rat at 2 mg/kg, iv administered […] by LC-MS/MS analysis; assay type: ADME, organism-based; conditions: in vivo, read-out: Vdss
How it was run: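 Male SD rats (200 ± 20 g), fasted 12 h, n = 3; single intravenous dose of 2 mg/kg in DMSO/EtOH/PEG300/saline (5/5/40/50). Femoral vein blood at 15–1440 min; plasma precipitated with methanol containing internal standard, assayed by LC–MS/MS; noncompartmental analysis (MRT = AUMC/AUC, Vss = CL × MRT).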

[11] = biological target: Platelet-derived growth factor receptor alpha (Homo sapiens) (UniProt P16234); test: Inhibition of recombinant human N-terminal His6-tagged PDGFRalpha (550 to end residues) expressed in baculovirus infected Sf21 insect cells at 10 nM using poly (Glu, Tyr)4:1 as substrate measured after 1 hr by ELISA relative to control; how it was run: as §2
Sequence of Platelet-derived growth factor receptor alpha (Homo sapiens) (P16234 whole entry, the tested form may be a part): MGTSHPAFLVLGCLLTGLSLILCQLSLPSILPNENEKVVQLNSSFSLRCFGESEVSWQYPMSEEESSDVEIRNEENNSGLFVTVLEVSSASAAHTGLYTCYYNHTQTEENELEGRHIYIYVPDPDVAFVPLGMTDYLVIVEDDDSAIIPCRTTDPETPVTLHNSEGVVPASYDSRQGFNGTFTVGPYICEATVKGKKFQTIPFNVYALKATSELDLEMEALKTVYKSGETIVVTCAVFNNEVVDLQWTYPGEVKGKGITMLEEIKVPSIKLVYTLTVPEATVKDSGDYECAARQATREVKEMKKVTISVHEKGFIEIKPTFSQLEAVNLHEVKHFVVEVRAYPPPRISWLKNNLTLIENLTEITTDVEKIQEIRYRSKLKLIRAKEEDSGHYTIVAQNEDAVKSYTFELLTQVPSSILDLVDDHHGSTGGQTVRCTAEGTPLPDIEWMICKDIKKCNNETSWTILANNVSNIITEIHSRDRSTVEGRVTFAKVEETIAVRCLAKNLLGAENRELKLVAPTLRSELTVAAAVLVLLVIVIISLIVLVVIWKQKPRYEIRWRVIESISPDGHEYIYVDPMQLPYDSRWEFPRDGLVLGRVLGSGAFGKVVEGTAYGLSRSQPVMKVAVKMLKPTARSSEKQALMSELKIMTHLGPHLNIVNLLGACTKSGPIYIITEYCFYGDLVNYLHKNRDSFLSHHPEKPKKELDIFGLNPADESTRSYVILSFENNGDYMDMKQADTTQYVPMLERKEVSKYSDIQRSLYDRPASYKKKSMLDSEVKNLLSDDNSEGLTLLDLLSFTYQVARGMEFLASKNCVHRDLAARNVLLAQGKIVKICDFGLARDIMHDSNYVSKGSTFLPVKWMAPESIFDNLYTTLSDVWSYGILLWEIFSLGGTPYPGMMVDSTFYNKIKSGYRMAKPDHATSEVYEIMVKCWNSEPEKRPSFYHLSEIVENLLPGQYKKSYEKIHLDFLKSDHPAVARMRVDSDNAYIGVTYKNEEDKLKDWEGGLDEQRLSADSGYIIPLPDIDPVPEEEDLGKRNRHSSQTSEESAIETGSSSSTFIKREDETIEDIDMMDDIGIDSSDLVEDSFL

[12] = biological target: Ephrin type-A receptor 2 (Homo sapiens) (UniProt P29317); test: Inhibition of recombinant human N-terminal His6-tagged EphA2 (596 to 900 residues) expressed in baculovirus infected Sf21 insect cells at 1000 nM using poly (Glu, Tyr)4:1 as substrate measured after 1 hr by ELISA relative to control; how it was run: as §1
[13] = biological target: FLT3 (Homo sapiens, UniProt P36888); test: Inhibition of recombinant human N-terminal GST-tagged FLT3 (564 to end residues) expressed in Sf21 insect cells at 100 nM using poly (Glu, Tyr)4:1 as substrate measured after 1 hr by ELISA relative to control; conditions: probe poly (Glu, Tyr)4:1; how it was run: as §1
[14] = biological target: Receptor tyrosine-protein kinase erbB-4 (Homo sapiens) (UniProt Q15303); test: Inhibition of recombinant human N-terminal His6-tagged Erbb4 (706 to 991 residues) expressed in baculovirus infected Sf21 insect cells at 100 nM using poly (Glu, Tyr)4:1 as substrate measured after 1 hr by ELISA relative to control; how it was run: as §1
Sequence of Receptor tyrosine-protein kinase erbB-4 (Homo sapiens) (Q15303 whole entry, the tested form may be a part): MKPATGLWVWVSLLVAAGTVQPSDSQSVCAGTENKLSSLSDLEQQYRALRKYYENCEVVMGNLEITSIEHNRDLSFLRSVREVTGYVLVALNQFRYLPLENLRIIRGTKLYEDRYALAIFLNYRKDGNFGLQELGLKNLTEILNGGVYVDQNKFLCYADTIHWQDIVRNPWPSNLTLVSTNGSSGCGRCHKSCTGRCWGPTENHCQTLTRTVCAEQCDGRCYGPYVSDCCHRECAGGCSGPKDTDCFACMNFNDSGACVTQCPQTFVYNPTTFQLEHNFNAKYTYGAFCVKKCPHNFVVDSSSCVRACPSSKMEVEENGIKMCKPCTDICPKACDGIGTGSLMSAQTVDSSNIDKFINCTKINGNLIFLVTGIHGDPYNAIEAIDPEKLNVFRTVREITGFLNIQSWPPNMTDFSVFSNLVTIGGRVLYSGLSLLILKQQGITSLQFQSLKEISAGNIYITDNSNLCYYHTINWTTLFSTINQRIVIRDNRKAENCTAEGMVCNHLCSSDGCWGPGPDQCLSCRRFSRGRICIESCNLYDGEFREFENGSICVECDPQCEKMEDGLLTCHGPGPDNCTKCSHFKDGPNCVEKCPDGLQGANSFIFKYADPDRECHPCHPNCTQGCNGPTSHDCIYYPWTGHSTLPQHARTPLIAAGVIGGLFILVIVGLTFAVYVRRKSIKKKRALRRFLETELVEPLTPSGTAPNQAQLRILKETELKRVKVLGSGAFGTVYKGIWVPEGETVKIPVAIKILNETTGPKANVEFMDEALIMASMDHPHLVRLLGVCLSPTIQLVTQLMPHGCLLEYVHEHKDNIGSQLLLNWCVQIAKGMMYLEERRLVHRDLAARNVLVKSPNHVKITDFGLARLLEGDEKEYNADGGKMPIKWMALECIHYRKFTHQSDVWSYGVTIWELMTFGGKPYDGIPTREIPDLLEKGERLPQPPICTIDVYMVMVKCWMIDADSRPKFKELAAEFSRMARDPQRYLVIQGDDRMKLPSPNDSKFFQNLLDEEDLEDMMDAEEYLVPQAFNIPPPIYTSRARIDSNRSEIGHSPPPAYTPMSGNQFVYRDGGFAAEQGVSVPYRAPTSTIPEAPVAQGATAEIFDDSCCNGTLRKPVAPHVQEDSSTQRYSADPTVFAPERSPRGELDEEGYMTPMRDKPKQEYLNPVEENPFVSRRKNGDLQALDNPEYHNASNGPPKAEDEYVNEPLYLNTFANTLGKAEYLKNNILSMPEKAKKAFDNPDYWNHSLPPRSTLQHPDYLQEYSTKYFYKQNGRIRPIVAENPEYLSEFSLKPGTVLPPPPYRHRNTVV

[15] = biological target: Fibroblast growth factor receptor 1 (Homo sapiens, UniProt P11362); test: Inhibition of recombinant human N-terminal GST-tagged FGFR1 (456 to 765 residues) expressed in baculovirus infected Sf21 insect cells using poly (Glu, Tyr)4:1 as substrate measured after 1 hr by ELISA; how it was run: as §1
[16] = biological target: Platelet-derived growth factor receptor alpha (Homo sapiens) (UniProt P16234); test: Inhibition of recombinant human N-terminal His6-tagged PDGFRalpha (550 to end residues) expressed in baculovirus infected Sf21 insect cells at 100 nM using poly (Glu, Tyr)4:1 as substrate measured after 1 hr by ELISA relative to control; how it was run: as §2
[17] = biological target: Receptor tyrosine-protein kinase erbB-4 (Homo sapiens) (UniProt Q15303); test: Inhibition of recombinant human N-terminal His6-tagged Erbb4 (706 to 991 residues) expressed in baculovirus infected Sf21 insect cells at 1000 nM using poly (Glu, Tyr)4:1 as substrate measured after 1 hr by ELISA relative to control; how it was run: as §1
[18] = biological target: Vascular endothelial growth factor receptor 1 (Homo sapiens) (UniProt P17948); test: Inhibition of recombinant human VEGFR1 expressed in Spodoptera frugiperda insect cells at 100 nM using poly (Glu, Tyr)4:1 as substrate measured after 1 hr by ELISA relative to control; how it was run: as §2
[19] = biological target: Vascular endothelial growth factor receptor 3 (Homo sapiens) (UniProt P35916); test: Inhibition of recombinant VEGFR3 (unknown origin) at 1000 nM using poly (Glu, Tyr)4:1 as substrate measured after 1 hr by ELISA relative to control; how it was run: as §1

Q: Which inhibition [1] does the source give for Cc1ccc(C(=O)Nc2ccc(Cl)cc2)cc1C#Cc1cc(-c2cnn(C)c2)cnc1N here?
A: The inhibition was 31.4%.

Q: What about the inhibition [2] of the same compound?
A: The inhibition was 27.3%.

Q: And the inhibition [3]?
A: Its inhibition is 7.4%.

Q: And the inhibition [4]?
A: The inhibition was 4.2%.

Q: And the inhibition [5]?
A: Its inhibition is “Dose-dependent effect”.

Q: What about the inhibition [6] of the same compound?
A: The inhibition was 10.3%.

Q: And the inhibition [7]?
A: Its inhibition is 20.7%.

Q: What about the inhibition [8] of the same compound?
A: The inhibition was 0%.

Q: And the IC50 [9]?
A: Its IC50 is 110 nM.

Q: And the Vd [10]?
A: Its Vd is 6.34 L/kg.

Q: And the inhibition [11]?
A: Its inhibition is 54.6%.

Q: What about the inhibition [12] of the same compound?
A: The inhibition was 92.3%.

Q: What about the inhibition at 1 h, 0.1 µM [13] of the same compound?
A: The inhibition at 1 h, 0.1 µM was 0%.

Q: And the inhibition [14]?
A: Its inhibition is 6.6%.

Q: What about the IC50 [15] of the same compound?
A: Its IC50 is greater than 1000 nM.

Q: And the inhibition [16]?
A: Its inhibition is 83.9%.

Q: And the inhibition [17]?
A: The inhibition was 1.6%.

Q: And the inhibition [18]?
A: Its inhibition is 78.5%.

Q: What about the inhibition [19] of the same compound?
A: The inhibition was 100%.
